FGF22 binding-1: binders of human FGF22 protein, primary screen, FGF22 synaptogenesis inhibitor project, biophysical, thermal shift, single point; recombinant FGF22 thermal shift, SYPRO orange fluorescence; percent of sucrose octasulfate shift, DMSO zero; activity (Tm shift, normalised), % at 9.99 µM; hit rate 1.5% among 340,000; AID 651658, 2012;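 active means mean Tm shift, scaled 0 neutral to 100 positive control, at about 1.3% or above, every replicate too, limit read from the data; inconclusive means no clear call, values can overlap the other calls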
Target sequence (Q9HCT0 whole entry, looked up): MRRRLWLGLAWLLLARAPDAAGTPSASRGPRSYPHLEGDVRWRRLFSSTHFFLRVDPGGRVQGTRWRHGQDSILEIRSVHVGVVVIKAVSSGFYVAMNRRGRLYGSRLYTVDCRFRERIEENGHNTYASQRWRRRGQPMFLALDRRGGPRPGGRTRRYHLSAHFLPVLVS
ERp5 block: inhibitors of ERp5-driven insulin aggregation, primary screen, biochemical, turbidity, absorbance 650 nm, single point; hit rate 0.05% among 350,000; Protein disulfide-isomerase A6 (Homo sapiens), Q15084; AID 651711, 2012; inhibition, % at 9.99 µM; 90 min;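 active means mean replicate inhibition above about 25%, with every replicate also reaching it, limit read from the data, passing the limit was not always enough; inconclusive means only one of those two criteria met; inactive means neither criterion met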
FN deposition inh: inhibitors of fibronectin matrix deposition, primary screen, AH1F cells, Alexa488-fibronectin fluorescence, plate reader; AH1F fibroblasts, overnight; inhibition, % at 12.6 µM; hit rate 0.086% among 350,000; AID 743247, 2014;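 active means mean inhibition across replicates of 30% or more, regardless of how many single replicates reach that level; inconclusive means mean under 30% yet at least half of replicates reach 30%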
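Assay system: AH1F fibroblasts assembling fluorescent fibronectin matrix; Amount: 10000 AH1F cells per well; Buffer or medium: DMEM, 2% serum; Probe or stimulus: Alexa488-fibronectin, 24 nM final in well; Doses: single compound dose, delivered by pin transfer; Incubation: 1 h adhesion, overnight exposure; Measured by: fluorescence 485/525 nm; Read-out: fibronectin deposition inhibition.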
PDI turbidity: inhibitors of human PDI, primary screen, biochemical, turbidity, single point, plate reader; Protein disulfide-isomerase (Homo sapiens), P07237; PDI insulin aggregation turbidity, A650, 90 min; inhibition, % at 10 µM; hit rate 0.052% among 350,000; AID 588391, 2011;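 active means mean inhibition across replicates of 30% or more, whatever share of single replicates reach that level; inconclusive means mean inhibition below 30% while every single replicate reaches 30%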
MLL AF4-AF9 inh: inhibitors of AF4 peptide binding to AF9, primary screen, biochemical, AlphaScreen, biotin-AF4 peptide, FLAG-AF9, single point. Protein AF-9 (Homo sapiens), P42568. inhibition, % at 10 µM. hit rate 0.47% among 350,000;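 active means every replicate reaching a set inhibition limit, whatever the replicate mean, cut at about 25% in these data; inconclusive means mean inhibition reaches that limit but some replicates miss it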
Target sequence (P42568 whole entry, looked up): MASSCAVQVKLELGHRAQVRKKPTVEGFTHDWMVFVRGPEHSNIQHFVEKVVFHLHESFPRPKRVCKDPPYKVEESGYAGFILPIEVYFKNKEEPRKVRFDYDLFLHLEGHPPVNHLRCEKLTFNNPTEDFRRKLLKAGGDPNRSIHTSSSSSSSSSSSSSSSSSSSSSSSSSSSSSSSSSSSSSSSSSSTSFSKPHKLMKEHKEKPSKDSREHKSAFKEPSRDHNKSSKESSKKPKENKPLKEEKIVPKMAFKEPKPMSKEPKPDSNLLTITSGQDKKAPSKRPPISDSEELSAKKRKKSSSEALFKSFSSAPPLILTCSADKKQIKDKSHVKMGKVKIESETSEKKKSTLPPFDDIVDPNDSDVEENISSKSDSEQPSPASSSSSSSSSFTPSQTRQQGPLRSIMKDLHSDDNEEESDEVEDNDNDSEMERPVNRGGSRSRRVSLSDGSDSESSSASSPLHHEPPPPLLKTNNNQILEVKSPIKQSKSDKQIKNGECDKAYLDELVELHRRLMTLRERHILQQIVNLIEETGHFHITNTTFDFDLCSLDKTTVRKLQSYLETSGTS
ARNT TACC3 PPI: disruptors of ARNT/TACC3 protein interaction, primary screen, biochemical, AlphaScreen, single concentration; Transforming acidic coiled-coil-containing protein 3 (Homo sapiens), Q9Y6A5; AlphaScreen His-ARNT PAS-B/GST-TACC3 binding, luminescence; TACC3 fragment carries E629A point mutation; inhibition, % at 9.99 µM; hit rate 0.66% among 390,000;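 active means mean inhibition of replicates at least 50% and at least half of replicates each reaching 50%; inconclusive means half or more replicates reach 50% but mean below 50%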
FGF22 binding-2: binders of human FGF22 protein, dose response, FGF22 synaptogenesis inhibitor project, biophysical, thermal shift, cherry-pick retest | shares compounds with FGF22 binding-1 | recombinant FGF22 thermal shift, SYPRO orange fluorescence | thermal shift activity, °C (ΔTm) at 38 µM | hit rate 2% among 1,000 | AID 720646, 2013;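 active means fitted rise in melting shift crosses a set limit at or below the top valid dose tested; inconclusive means flat fit at mid-level activity, or a poor quality fit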
TSA no protein: compound-only thermal shift signal without protein, dose response, artefact control for FGF22 binder project, biochemical, cherry-picked samples, RT-PCR instrument; compound-only SYPRO orange thermal shift counter-screen, no protein; AC50, µM (doses to about 38 µM); hit rate 2% among 1,000; shares compounds with FGF22 binding-1;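 active means rising signal whose fitted curve reaches the 0.54 level within the top valid dose, showing a melting point, actives reach about 13 µM in these data; inactive means the rest, including activity in the opposite direction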; further: value is where the raw curve crosses a fixed level and not half-maximal
Each line names hits and unclear results; the compound was inactive in the other large screens (follow-up assays come after a bar, where shown). Only some compounds are listed: those with a hit (about 2.1% of all), similar ones and a draw of the others.

O=[N+]([O-])c1ccc(Nc2ccccc2)nc1	FGF22 binding-1 1.4 | FGF22 binding-2 inactive | TSA no protein inactive
Cc1cc(C)c(N=C2CCCN2Cc2ccccc2)c(C#N)c1	none (no result: FGF22 binding-1, ERp5 block, FN deposition inh, MLL AF4-AF9 inh)
CCCN1C[C@@H](C)[C@H](OC)CN(C)C(=O)c2cc(NS(=O)(=O)c3ccccc3)ccc2OC[C@H]1C	none (no result: PDI turbidity)
COc1cc([N+](=O)[O-])cc(/C=N/NC(=O)c2ccc(NC(=O)c3ccc(C)cc3)cc2)c1O	none
O=C(O)C1CCN(S(=O)(=O)Cc2ccccc2)CC1	FGF22 binding-1 12 | FGF22 binding-2 inactive | TSA no protein inactive
O=C(c1ccccc1Nc1ccc(SC(F)F)cc1)N1CCCCC1	none (no result: FGF22 binding-1, ERp5 block, FN deposition inh, MLL AF4-AF9 inh)
CC(C)NC(=O)N[C@H]1CC[C@@H](CC(=O)O)O[C@@H]1CO	FGF22 binding-1 1.5 (no result: PDI turbidity) | FGF22 binding-2 inactive | TSA no protein inactive
CC(=O)c1cccc(NC(=O)CSc2ccc(-c3ccc4c(c3)OCO4)nn2)c1	none
COC(=O)Cc1nnn2c1[C@H](C)[C@@H](OC)c1ccc(C(F)(F)F)cc1-2	none (no result: PDI turbidity, ARNT TACC3 PPI)
O=C(NCC[C@@H]1CC[C@H](NC(=O)C2CCOCC2)[C@H](CO)O1)Nc1ccc(Cl)cc1	FGF22 binding-1 1.4 (no result: FN deposition inh, PDI turbidity, ARNT TACC3 PPI) | FGF22 binding-2 inactive | TSA no protein inactive
Cc1ccc(-n2c(O)c(C=NC3CCS(=O)(=O)C3)c3ccccc3c2=O)cc1C (stereo not given)	FGF22 binding-1 1.7 (no result: FN deposition inh) | FGF22 binding-2 inactive | TSA no protein inactive
O=C(CN1CCOCC1)N[C@@H]1CC[C@H](CCNC(=O)C2CCC2)O[C@@H]1CO	none (no result: PDI turbidity)
COc1ccc(CC(=O)N/N=C(\C)c2cccnc2)cc1	none
Nc1ccc(S(=O)(=O)c2ccccc2)nc1	none
Cc1onc(-c2ccccc2)c1C(=O)Nc1ncc([N+](=O)[O-])s1	FGF22 binding-1 1.9 | TSA no protein inactive
Cc1nc2ccc(Br)cc2c(-c2ccccc2)c1C(=O)O	FGF22 binding-1 29 (no result: ARNT TACC3 PPI) | FGF22 binding-2 inactive | TSA no protein inactive
Cc1cc(C)n(-c2ccc(C(=O)Nc3ccc(S(=O)(=O)N(C)C)cc3)cc2)n1	FGF22 binding-1 1.5 | FGF22 binding-2 inactive | TSA no protein inactive
CC(=O)c1c(C)nc2ccc(Br)cc2c1-c1ccccc1	none (no result: ARNT TACC3 PPI)
COCCNC(=O)C[C@@H]1C[C@@H]2c3cc(NC(=O)NC4CCCC4)ccc3O[C@@H]2[C@H](CO)O1	none (no result: FN deposition inh, PDI turbidity)
COc1ccc(S(=O)(=O)N(C)C[C@H]2OCCCC[C@@H](C)Oc3ccc(NS(=O)(=O)c4cn(C)cn4)cc3C(=O)N([C@H](C)CO)C[C@@H]2C)cc1	none (no result: PDI turbidity)
CN1C(=O)c2cc(NC(=O)C3CCOCC3)ccc2OC[C@@H]2O[C@H](CC(=O)NCC3CC3)CC[C@@H]21	none (no result: PDI turbidity)
Cc1ccc(NC(=O)CSc2ccc(-c3ccccn3)nn2)cc1	none
COc1ccc(C(=O)N2CCCCC2)cc1S(=O)(=O)Nc1cccc(C(=O)O)c1	FGF22 binding-1 1.7 (no result: FN deposition inh) | FGF22 binding-2 inactive | TSA no protein 11µM
O=C(NC[C@H]1CC[C@H]2[C@H](CN2Cc2nccs2)O1)C1CCC1	none (no result: FGF22 binding-1, FN deposition inh, PDI turbidity, ARNT TACC3 PPI)
CCCNC(=O)N1CCC2(CC1)CN(C(=O)Nc1ccc(F)cc1)[C@H](CO)c1[nH]c3cc(OC)ccc3c12	none (no result: FN deposition inh, PDI turbidity, ARNT TACC3 PPI)
O=C(NC1CCCC1)[C@@H]1[C@@H](CO)[C@@H]2Cn3c(ccc(-c4ccccc4)c3=O)[C@H]1N2CCc1ccccc1	none (no result: FGF22 binding-1, ERp5 block, FN deposition inh, PDI turbidity)
O=C(N/N=C/c1ccc[nH]1)c1cc2ccccc2cc1O	FGF22 binding-1 1.8 | FGF22 binding-2 inactive | TSA no protein inactive
O=C(COC(=O)Cc1ccc(S(=O)(=O)N2CCCCC2)s1)Nc1ccc2c(c1)OCO2	none (no result: FGF22 binding-1, ERp5 block, MLL AF4-AF9 inh)
O=C(CNC(=O)c1cccc(Br)c1)N/N=C/c1cc(Br)cc(Br)c1O	FGF22 binding-1 1.7 | FGF22 binding-2 inactive | TSA no protein inactive
CCCOC(=O)c1ccc(Oc2cn[nH]c2-c2ccc(O)cc2O)cc1	FGF22 binding-1 1.5 | FGF22 binding-2 inactive | TSA no protein inactive
Cn1ncc2c(Nc3ccc(O)cc3)nc(Cl)nc21	FGF22 binding-1 26 | FGF22 binding-2 inactive | TSA no protein inactive
Cc1ccc(CN2CCNC(=O)C2CC(=O)N(C)C2CCCCC2)cc1 (stereo not given)	FGF22 binding-1 1.5 | FGF22 binding-2 inactive | TSA no protein inactive
Cc1ccc(NC(=O)c2ccc(Cl)c(S(=O)(=O)NCC3CCCO3)c2)c(O)c1 (stereo not given)	FGF22 binding-1 30.0 | FGF22 binding-2 inactive | TSA no protein inactive
Cc1ccccc1OCc1nnc(SCc2nc3ccccc3c(=O)[nH]2)n1C	none
CSc1nc2nc(Cl)c(Cl)nc2[nH]1	FGF22 binding-1 1.4 (no result: ARNT TACC3 PPI) | FGF22 binding-2 inactive | TSA no protein inactive
Cc1ccc(S(=O)(=O)N[C@@H]2C=C[C@@H](CC(=O)N3CCc4ccccc4C3)O[C@@H]2CO)cc1	FGF22 binding-1 1.3 (no result: FN deposition inh, PDI turbidity) | FGF22 binding-2 inactive | TSA no protein inactive
CCCC(=O)Nc1ccc2c(c1)OC[C@H](C)N(C(=O)c1ccccc1F)C[C@H](C)[C@@H](OC)CN(C)C2=O	none (no result: PDI turbidity, ARNT TACC3 PPI)
COC(=O)C(C)Oc1cc(OC(C)C(=O)OC)c2c(C)c(Cl)c(=O)oc2c1 (stereo not given)	FGF22 binding-1 1.6 | TSA no protein inactive
COc1ccc(CNC(=S)Nc2ccc3nc(N4CCOCC4)cc(C)c3c2)cc1	none
O=C(C[C@H]1CC[C@H](NC(=O)Nc2cc(F)ccc2F)[C@@H](CO)O1)Nc1ccc(-c2ccccc2)cc1	FGF22 binding-1 1.6 (no result: PDI turbidity) | FGF22 binding-2 inactive | TSA no protein inactive
Cn1c(=O)c2c(-c3ccccc3)n(-c3cc(Cl)c([N+](=O)[O-])cc3O)cc2n(C)c1=O	FGF22 binding-1 1.6 (no result: PDI turbidity, ARNT TACC3 PPI) | TSA no protein inactive
COc1ccc(Cl)cc1-c1n[nH]c(=S)n1C1CCCCC1	none (no result: FGF22 binding-1, ERp5 block, MLL AF4-AF9 inh)

Source: PubChem
